ChEMBL document CHEMBL1138666, “Direct influence of C-terminally substituted amino acids in the Dmt-Tic pharmacophore on delta-opioid receptor selectivity and antagonism” (J Med Chem, 2004)
Square brackets hold non-standard residues; d marks the D form. Peptide text beside a SMILES is read from it. ξ: configuration not given here. Dmt = Cc1cc(O)cc(C)c1C[C@H](N)C(=O)O; Tic = O=C(O)[C@@H]1Cc2ccccc2CN1; ξTic = O=C(O)C1Cc2ccccc2CN1

How the values were obtained:
[1] = Binding affinity for rat Opioid receptor delta 1
Outline: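 Rat brain synaptosomes (P2), preincubated to remove endogenous opioids and stored at -80 °C in buffered 20% glycerol. […] Filters were PEI-soaked GF/C, washed thrice in ice-cold buffered BSA. Five to eight doses, duplicates, independent preparations; Ki by Cheng-Prusoff, mean ± SE.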

Rattus norvegicus = species: Rattus norvegicus; assay: Ratio of binding affinities for rat Opioid receptors mu 1 and delta 1
Mu-type opioid receptor [2] = biological target: T1, Mu-type opioid receptor (Cavia porcellus, UniProt P97266); assay: Inhibition of Opioid receptor mu 1 in guinea pig ileum assay; assay type: functional, tissue-based
Outline: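 Male guinea pig ileum myenteric plexus-longitudinal muscle, field-stimulated with supramaximal-voltage bipolar rectangular pulses. Inhibition of the electrically evoked twitch was measured, with dermorphin as reference agonist. IC50 was taken from concentration-response curves, mean ± SE of at least five to six fresh tissues.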

[3] = biological target: T2, Delta-type opioid receptor (Mus musculus, UniProt P32300); assay: Antagonist activity against deltorphin in mouse vas deferens assay; assay type: functional, tissue-based; settings: read-out: pA2 (converted)
Outline: (§1)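 Mouse vas deferens, field-stimulated with supramaximal-voltage bipolar rectangular pulses. Antagonism was scored as a rightward shift of the deltorphin C log(concentration)-response curve and reported as pA2, the negative log molar antagonist concentration that doubles the agonist concentration needed for the original submaximal response.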

[4] = Binding affinity for rat Opioid receptor mu 1
[5] = biological target: T2, Delta-type opioid receptor; assay: Inhibition of Delta opioid receptor in mouse vas deferens assay; assay type: functional
Outline: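 Mouse vas deferens, field-stimulated with supramaximal-voltage bipolar rectangular pulses. Inhibition of the electrically evoked twitch was measured, with deltorphin C as reference agonist. IC50 was taken from concentration-response curves, mean ± SE of at least five to six fresh tissues.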

Mu-type opioid receptor [6] = biological target: T1, Mu-type opioid receptor; assay: Antagonist activity against dermorphin in guinea pig ileum assay; assay type: functional, tissue-based; settings: read-out: pA2 (converted)
Outline: as §1, with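 “Male guinea pig ileum myenteric plexus-longitudinal muscle,” for “Mouse vas deferens,”, “dermorphin” for “deltorphin C”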

T1 sequence (P97266 whole entry): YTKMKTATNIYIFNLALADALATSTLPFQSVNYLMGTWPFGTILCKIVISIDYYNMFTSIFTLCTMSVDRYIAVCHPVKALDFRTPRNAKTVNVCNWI
T2 sequence (P32300 whole entry): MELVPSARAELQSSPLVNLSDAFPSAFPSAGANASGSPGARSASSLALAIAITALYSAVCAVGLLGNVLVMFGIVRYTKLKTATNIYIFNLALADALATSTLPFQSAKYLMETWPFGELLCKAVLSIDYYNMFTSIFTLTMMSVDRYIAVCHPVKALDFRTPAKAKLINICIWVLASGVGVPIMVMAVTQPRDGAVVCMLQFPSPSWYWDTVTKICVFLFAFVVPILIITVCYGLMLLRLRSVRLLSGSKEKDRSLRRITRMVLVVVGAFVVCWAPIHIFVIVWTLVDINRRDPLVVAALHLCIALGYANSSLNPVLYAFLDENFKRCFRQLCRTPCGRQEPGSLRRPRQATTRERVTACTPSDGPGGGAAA

SMILES	Ki [1]	Ratio (Rattus norvegicus)	IC50 (Mu-type opioid receptor [2])	Kb [3]	Ki [4]	IC50 [5]	Kb (Mu-type opioid receptor [6])
Cc1cc(O)cc(C)c1C[C@H](N)C(=O)N1Cc2ccccc2C[C@H]1C(=O)NC(Cc1c[nH]cn1)C(=O)O (single isomer, unassigned)	0.12 nM	1.4	> 10000 nM	1.91 nM	174 nM	–	–
CC(=O)NCCCC[C@H](NC(=O)[C@@H]1Cc2ccccc2CN1C(=O)[C@@H](N)Cc1c(C)cc(O)cc1C)C(=O)O	0.04 nM	22.4	> 10000 nM	0.0851 nM	1050 nM	–	–
Cc1cc(O)cc(C)c1C[C@H](N)C(=O)N1Cc2ccccc2C[C@H]1C(=O)N[C@H](C)C(=O)O	–	20.4	–	–	–	–	–
Cc1cc(O)cc(C)c1C[C@H](N)C(=O)N1Cc2ccccc2C[C@H]1C(=O)N[C@@H](CC(N)=O)C(=O)O	1.1 nM	73	> 10000 nM	5.89 nM	80.3 nM	–	–
Cc1cc(O)cc(C)c1C[C@H](N)C(=O)N1Cc2ccccc2C[C@H]1C(=O)NCC(N)=O (H-[Dmt]-[Tic]-Gly-NH2)	0.25 nM	559	> 10000 nM	22.4 nM	140 nM	–	–
Cc1cc(O)cc(C)c1C[C@H](N)C(=O)N1Cc2ccccc2C[C@H]1C(=O)NC(CCCN=C(N)N)C(N)=O (single isomer, unassigned)	0.73 nM	21	6600 nM	126 nM	15.1 nM	–	–
Cc1cc(O)cc(C)c1C[C@H](N)C(=O)N1Cc2ccccc2C[C@H]1C(=O)N[C@H](CCC(N)=O)C(=O)O	0.45 nM	1.25	> 10000 nM	1.23 nM	562 nM	–	–
Cc1cc(O)cc(C)c1C[C@H](N)C(=O)N1Cc2ccccc2C[C@H]1C(=O)NC(CO)C(N)=O (single isomer, unassigned)	0.13 nM	1.12	> 10000 nM	8.51 nM	140 nM	–	–
Cc1cc(O)cc(C)c1C[C@H](N)C(=O)N1Cc2ccccc2C[C@H]1C(=O)N[C@H](CC(=O)O)C(N)=O	0.44 nM	834	> 10000 nM	7.24 nM	367 nM	–	–
Cc1cc(O)cc(C)c1C[C@H](N)C(=O)N1Cc2ccccc2C[C@H]1C(=O)N[C@@H](CCC(=O)O)C(N)=O	0.06 nM	22.6	–	< 0.1 nM	1360 nM	2500 nM	–
Cc1cc(O)cc(C)c1C[C@H](N)C(=O)N1Cc2ccccc2C[C@H]1C(=O)N[C@@H](CCC(N)=O)C(=O)O	0.32 nM	1.43	> 10000 nM	1.05 nM	465 nM	–	–
Cc1cc(O)cc(C)c1C[C@H](N)C(=O)N1Cc2ccccc2CC1C(=O)N[C@@H](Cc1c[nH]c2ccccc12)C(=O)O (some centres undefined) (H-[Dmt]-[ξTic]-Trp-OH)	–	462	–	–	–	–	–
Cc1cc(O)cc(C)c1C[C@H](N)C(=O)N1Cc2ccccc2C[C@H]1C(=O)N[C@@H](CC(=O)O)C(N)=O	0.29 nM	8.88	> 10000 nM	7.59 nM	2560 nM	–	–
Cc1cc(O)cc(C)c1C[C@H](N)C(=O)N1Cc2ccccc2C[C@H]1C(=O)N[C@H](CC(N)=O)C(=O)O	0.74 nM	5.4	> 10000 nM	5.89 nM	4000 nM	–	–
Cc1cc(O)cc(C)c1C[C@H](N)C(=O)N1Cc2ccccc2C[C@H]1C(=O)N[C@@H](C)C(=O)O	0.29 nM	–	> 10000 nM	–	5820 nM	–	–
Cc1cc(O)cc(C)c1C[C@H](N)C(=O)N1Cc2ccccc2C[C@H]1C(=O)NC(CCCCN)C(N)=O (single isomer, unassigned)	0.71 nM	24	7870 nM	13.5 nM	17 nM	–	–
Cc1cc(O)cc(C)c1C[C@H](N)C(=O)N1Cc2ccccc2C[C@H]1C(=O)NC(C)C(N)=O (stereo in doubt)	0.3 nM	158	> 10000 nM	25.1 nM	47.5 nM	–	–
CC(=O)NCCCC[C@@H](NC(=O)[C@@H]1Cc2ccccc2CN1C(=O)[C@@H](N)Cc1c(C)cc(O)cc1C)C(=O)O	0.08 nM	1.05	1500 nM	0.513 nM	86.8 nM	–	–
Cc1cc(O)cc(C)c1C[C@H](N)C(=O)N1Cc2ccccc2C[C@H]1C(=O)NC(CO)C(=O)O (single isomer, unassigned)	0.27 nM	10.5	> 10000 nM	1.32 nM	2830 nM	–	–
Cc1cc(O)cc(C)c1C[C@H](N)C(=O)N1Cc2ccccc2C[C@H]1C(=O)N[C@H](CCC(=O)O)C(N)=O	0.05 nM	17.4	–	2.29 nM	920 nM	–	< 7940 nM
Cc1cc(O)cc(C)c1C[C@H](N)C(=O)N1Cc2ccccc2C[C@H]1C(=O)N[C@@H](Cc1c[nH]c2ccccc12)C(=O)O (H-[Dmt]-[Tic]-Trp-OH)	0.03 nM	–	1500 nM	0.269 nM	15.7 nM	–	–
